Key:
[1] = folding enthalpy; higher = less favourable; fluorescence melt of hairpins on a sequencing array, two-state fit; conditions: sodium 0.088 M
Summary of the method: (§1)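 On a sequenced MiSeq flow cell, library hairpins with annealed Cy3 and quencher oligos were imaged for Cy3 fluorescence in 2.5 °C steps up to 60 °C, in 50 mM Na-HEPES pH 8.0, 25 mM NaCl. Normalisation used pre-quench Cy3 and control constructs. Bootstrapped two-state fits gave melting temperature and folding enthalpy, combined by inverse variance across four replicates and with fitted temperatures raised by 9.35 °C to match UV melts.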

[2] = melting temperature; fluorescence melt of hairpins on a sequencing array, two-state fit, raised by 9.35 °C to match UV melts; conditions: sodium 0.088 M
Summary of the method: as §1

GATGAGACGAAAGTCATC (((..(((....))))))
folding enthalpy [1]: -13.4 kcal/mol
Tm [2]: 35.9 °C

GCTCCAGGAAACTGAAGC (((.(((....))).)))
folding enthalpy [1]: -32.5 kcal/mol
Tm [2]: 38.6 °C

GGGTTGGGAAACTAGCCC (((.(.(....).).)))
folding enthalpy [1]: -21.4 kcal/mol
Tm [2]: 42 °C

GATTCCCGAAAGGGTATC (((.(((....))).)))
folding enthalpy [1]: -23.4 kcal/mol
Tm [2]: 45.6 °C

GATCCTGTACAGGATC ((((((....))))))
folding enthalpy [1]: -40.7 kcal/mol
Tm [2]: 60.2 °C

GATCGGCAATCCGATC ((((((....))))))
folding enthalpy [1]: -44.7 kcal/mol
Tm [2]: 55 °C

GCCGTGGGAAACCACAGC ((.((((....)))).))
folding enthalpy [1]: -18.6 kcal/mol
Tm [2]: 49.4 °C

GACTTGGCGAAAGCCGTC (((..(((....))))))
folding enthalpy [1]: -7.4 kcal/mol
Tm [2]: 48.4 °C

GACGTACGAAAGTAAGTC (((.(((....))).)))
folding enthalpy [1]: -29.2 kcal/mol
Tm [2]: 50.6 °C

GACCATGCGAAAGCAGTC (((..(((....))))))
folding enthalpy [1]: -10.6 kcal/mol
Tm [2]: 30.2 °C

GAAAGGGGAAACCCCTTC (((.(((....))).)))
folding enthalpy [1]: -14.8 kcal/mol
Tm [2]: 39.9 °C

GATCCAGCGTGGATC ((((((...))))))
folding enthalpy [1]: -27.4 kcal/mol
Tm [2]: 50.5 °C

GCTAACGAAAGTTAAAGC ((((((....)))..)))
folding enthalpy [1]: -18.5 kcal/mol
Tm [2]: 36.7 °C

GATCGGCCATCCGATC ((((((....))))))
folding enthalpy [1]: -40.4 kcal/mol
Tm [2]: 55.5 °C

GTGACTACGAAAGTACAC (((..(((....))))))
folding enthalpy [1]: -6.75 kcal/mol
Tm [2]: 29.3 °C

GATCCATGGTGGATC ((((((...))))))
folding enthalpy [1]: -36 kcal/mol
Tm [2]: 50.6 °C

GGTAGAGGAAACTTTACC ((((.((....)).))))
folding enthalpy [1]: -24.9 kcal/mol
Tm [2]: 34 °C

GTCAACGAAAGTTTGAC ((((((....))).)))
folding enthalpy [1]: -28.6 kcal/mol
Tm [2]: 46.9 °C

GCAAGGCGAAAGCCATGC (((.(((....))).)))
folding enthalpy [1]: -32.8 kcal/mol
Tm [2]: 57.9 °C

GCTGCACCGAAAGGTAGC (((..(((....))))))
folding enthalpy [1]: -13.4 kcal/mol
Tm [2]: 49.2 °C

CGCTCCCGGAAACGGGCG (((..(((....))))))
folding enthalpy [1]: -15.3 kcal/mol
Tm [2]: 42.7 °C

GCCCTCACGAAAGTGGGC (((..(((....))))))
folding enthalpy [1]: -19.4 kcal/mol
Tm [2]: 53.5 °C

GTCGTTGAAAAACGAC ((((((....))))))
folding enthalpy [1]: -35.2 kcal/mol
Tm [2]: 61.6 °C

GTAATTGGAAACGATTAC (((((.(....).)))))
folding enthalpy [1]: -32.4 kcal/mol
Tm [2]: 38.1 °C

GCCGGGCGAAAGCACCGC ((.(.((....)).).))
folding enthalpy [1]: -14.1 kcal/mol
Tm [2]: 49 °C

GGGCACCGAAAGGTCCCC (((.(((....))).)))
folding enthalpy [1]: -17.8 kcal/mol
Tm [2]: 54.7 °C

GCAACGCGAAAGCCTCGC ((.(.((....)).).))
folding enthalpy [1]: -7.26 kcal/mol
Tm [2]: 30.9 °C

GACATCCGAAAGGACGTC (((.(((....))).)))
folding enthalpy [1]: -37 kcal/mol
Tm [2]: 49 °C

GCGTGCTACGC ((((...))))
folding enthalpy [1]: -18.7 kcal/mol
Tm [2]: 62 °C

CGCGGAGCGTCCGCG ((((((...))))))
folding enthalpy [1]: -7.62 kcal/mol
Tm [2]: 68.1 °C

GCGTAGCGAAAGCCTCGC (((..((....))..)))
folding enthalpy [1]: -10.8 kcal/mol
Tm [2]: 44.1 °C

GGGTGCGAAAGCACTCCC ((((((....)))..)))
folding enthalpy [1]: -10.4 kcal/mol
Tm [2]: 53.5 °C

GGTTCTACGAAAGTAACC (((..(((....))))))
folding enthalpy [1]: -19.6 kcal/mol
Tm [2]: 28.2 °C

CGCGCTCGGAAACGAGCG (((..(((....))))))
folding enthalpy [1]: -7.49 kcal/mol
Tm [2]: 67.6 °C

GATCCTTAGTAGGATC ((((((....))))))
folding enthalpy [1]: -35.8 kcal/mol
Tm [2]: 50.3 °C

GTAGATGGAAACACCTAC ((((.((....)).))))
folding enthalpy [1]: -20.9 kcal/mol
Tm [2]: 32.9 °C

GCAAATGGAAACGTTTGC (((((.(....).)))))
folding enthalpy [1]: -38.1 kcal/mol
Tm [2]: 49.6 °C

GGCATTGGAAACGATGTC (.(((.(....).))).)
folding enthalpy [1]: -25.7 kcal/mol
Tm [2]: 35.1 °C

GATCTCATTAGAGATC ((((((....))))))
folding enthalpy [1]: -35 kcal/mol
Tm [2]: 57.1 °C

GATCTTGAGTAAGATC ((((((....))))))
folding enthalpy [1]: -25.4 kcal/mol
Tm [2]: 40.4 °C

GCTGAGCGAAAGCGCCGC ((.(.((....)).).))
folding enthalpy [1]: -15.2 kcal/mol
Tm [2]: 50.5 °C

GGTTACGAAAGTACTACC ((((((....)))..)))
folding enthalpy [1]: -23.2 kcal/mol
Tm [2]: 28.4 °C

GTAAACCGAAAGGTTAC (((.(((....))))))
folding enthalpy [1]: -15.7 kcal/mol
Tm [2]: 43.2 °C

GTGCGAGGAAACTCGTAC ((.((((....)))).))
folding enthalpy [1]: -31.6 kcal/mol
Tm [2]: 53.4 °C

GTGGGTCCGAAAGGACAC (((..(((....))))))
folding enthalpy [1]: -19 kcal/mol
Tm [2]: 63 °C

GCTGTGCGAAAGCAGAGC (((.(((....))).)))
folding enthalpy [1]: -56 kcal/mol
Tm [2]: 57.8 °C

GGACGCGAAAGCGGTCC ((((((....))).)))
folding enthalpy [1]: -21.2 kcal/mol
Tm [2]: 68.8 °C

GCACCGCGAAAGCGTAGC ((..(((....)))..))
folding enthalpy [1]: -12.3 kcal/mol
Tm [2]: 41.2 °C

GATCTGCGCGCAGATC ((((((....))))))
folding enthalpy [1]: -50.8 kcal/mol
Tm [2]: 66.7 °C

GCCAAGCGAAAGCCGGGC (((..((....))..)))
folding enthalpy [1]: -22.4 kcal/mol
Tm [2]: 57.7 °C

GATCCATTAATGGATC ((((((....))))))
folding enthalpy [1]: -38.7 kcal/mol
Tm [2]: 54.8 °C

GGCAGCGAAAGCTGTGCC ((((((....)))..)))
folding enthalpy [1]: -13.2 kcal/mol
Tm [2]: 51 °C

TGTCTGAAAAGACA (((((....)))))
folding enthalpy [1]: -20.4 kcal/mol
Tm [2]: 47.2 °C

GTAGTGCGAAAGCATAC (((.(((....))))))
folding enthalpy [1]: -12.6 kcal/mol
Tm [2]: 40.5 °C

GCTTTAGGAAACTAGAGC (((.(((....))).)))
folding enthalpy [1]: -31.9 kcal/mol
Tm [2]: 35.4 °C

CGAACGGAAACGTCTCG ((((((....))).)))
folding enthalpy [1]: -29.3 kcal/mol
Tm [2]: 36.8 °C

GATGGCGAAAGCCTAATC ((((((....)))..)))
folding enthalpy [1]: -9.84 kcal/mol
Tm [2]: 32 °C

GTTGCTCGAAAGAGAAAC (((.(((....))).)))
folding enthalpy [1]: -32.3 kcal/mol
Tm [2]: 48 °C

GATCTTTTGGAAGATC ((((((....))))))
folding enthalpy [1]: -34.1 kcal/mol
Tm [2]: 44.3 °C

GAATCTCCGAAAGGATTC (((..(((....))))))
folding enthalpy [1]: -13.5 kcal/mol
Tm [2]: 28.7 °C

GATCGGTGTTCCGATC ((((((....))))))
folding enthalpy [1]: -41.3 kcal/mol
Tm [2]: 58.6 °C

GCTAGTCGAAAGACCAGC (((.(((....))).)))
folding enthalpy [1]: -26.6 kcal/mol
Tm [2]: 47.3 °C

GCGCACGAAAGTGTTCGC ((((((....)))..)))
folding enthalpy [1]: -22.1 kcal/mol
Tm [2]: 48.2 °C

GCCATGCGAAAGCATCGC ((.((((....)))).))
folding enthalpy [1]: -18.1 kcal/mol
Tm [2]: 49.5 °C

GTGGGCGAAAGCCACAC ((((((....))).)))
folding enthalpy [1]: -14.4 kcal/mol
Tm [2]: 59.9 °C

GTAGCCGGAAACGGCTGC (.(((((....))))).)
folding enthalpy [1]: -15.9 kcal/mol
Tm [2]: 60.9 °C

GGACCCGGAAACGAGTCC ((((.((....)).))))
folding enthalpy [1]: -32.4 kcal/mol
Tm [2]: 49.3 °C

CTAGTGAAAACTAG (((((....)))))
folding enthalpy [1]: -15 kcal/mol
Tm [2]: 42.4 °C

GCGTAGGGAAACCTATGC ((.((((....)))).))
folding enthalpy [1]: -34.1 kcal/mol
Tm [2]: 50.3 °C

GATCACAGCGGTGATC ((((((....))))))
folding enthalpy [1]: -29.1 kcal/mol
Tm [2]: 56.3 °C

GCTGTGGGAAACCATGGC ((..(((....)))..))
folding enthalpy [1]: -33.5 kcal/mol
Tm [2]: 44.5 °C

GTGCTTGGAAACAAGCAC (((((((....)))))))
folding enthalpy [1]: -38.7 kcal/mol
Tm [2]: 68.1 °C

GGAGTGCGAAAGCAGTCC (((.(((....))).)))
folding enthalpy [1]: -30.1 kcal/mol
Tm [2]: 65.8 °C

GTAACCGGAAACGGCTAC (((.(((....))).)))
folding enthalpy [1]: -25.9 kcal/mol
Tm [2]: 42.9 °C

GATCATAAGATGATC ((((((...))))))
folding enthalpy [1]: -31.1 kcal/mol
Tm [2]: 46.6 °C

GGCATCCGAAAGGAAGCC (((.(((....))).)))
folding enthalpy [1]: -42.9 kcal/mol
Tm [2]: 59.2 °C

GCCCTCTCGAAAGAGGGC (((..(((....))))))
folding enthalpy [1]: -40.5 kcal/mol
Tm [2]: 68.1 °C

GAAACCGAAAGGTATTC ((((((....))).)))
folding enthalpy [1]: -14.1 kcal/mol
Tm [2]: 31.6 °C

GTAAGTCCGAAAGGATAC (((..(((....))))))
folding enthalpy [1]: -10.1 kcal/mol
Tm [2]: 25.9 °C

GATCCGGGTCCGGATC ((((((....))))))
folding enthalpy [1]: -39.1 kcal/mol
Tm [2]: 62.5 °C

GGGATTACGAAAGTACCC (((..(((....))))))
folding enthalpy [1]: -17.1 kcal/mol
Tm [2]: 34.1 °C

GGCGATGGAAACATCGTC (.(((((....))))).)
folding enthalpy [1]: -45.8 kcal/mol
Tm [2]: 56.5 °C

GCGGTAGACCGC ((((....))))
folding enthalpy [1]: -25.7 kcal/mol
Tm [2]: 60.8 °C

GCTCACGAAAGTGCGAGC ((((((....)))..)))
folding enthalpy [1]: -19.8 kcal/mol
Tm [2]: 38.7 °C

GTAGCCCGAAAGGGTAC (((.(((....))))))
folding enthalpy [1]: -17.7 kcal/mol
Tm [2]: 48.6 °C

GGTAGAGGAAACCCTACC (((((.(....).)))))
folding enthalpy [1]: -33.4 kcal/mol
Tm [2]: 38.2 °C

GGGTATCGAAAGATCCC (((.(((....))))))
folding enthalpy [1]: -30.6 kcal/mol
Tm [2]: 49.7 °C

GACAATGGAAACATTGCC (.(((((....))))).)
folding enthalpy [1]: -18.6 kcal/mol
Tm [2]: 38.2 °C

GTCATAGGAAACCATGAC (((((.(....).)))))
folding enthalpy [1]: -27.6 kcal/mol
Tm [2]: 38.5 °C

GAGACGCGAAAGCGACTC (((.(((....))).)))
folding enthalpy [1]: -24.9 kcal/mol
Tm [2]: 66.4 °C

GGTGGCGAAAGCCGACC ((((((....))).)))
folding enthalpy [1]: -17.6 kcal/mol
Tm [2]: 59.6 °C

GATCCGGGGTCGGATC ((((((....))))))
folding enthalpy [1]: -47.9 kcal/mol
Tm [2]: 56.7 °C

From the array DNA melting data of Ke et al. (doi:10.1101/2024.01.08.574731)
